Assay results reported in ChEMBL document CHEMBL1129795, “2-Azetidinone cholesterol absorption inhibitors: structure-activity relationships on the heterocyclic nucleus” (1996).

Tests used:
[1] = tested on: Cricetinae gen. sp.; test: In vivo cholesterol absorption inhibitory activity using 7-day cholesterol-fed hamster model (expressed as percent change in serum cholesterol at 50 mg/kg/day); assay type: functional, Cricetulus griseus
Summary of the method: (§1)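 Hamsters were fed a high-cholesterol diet for 7 days and gavaged once daily with compound in 0.2 mL corn oil. On the last day, animals were sacrificed and hepatic and serum lipids were determined. Results are given as percent change in hepatic cholesteryl ester or serum cholesterol concentration versus diet-fed controls gavaged with corn oil without drug.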

[2] = tested on: Cricetinae gen. sp.; test: In vivo for cholesterol absorption inhibitory activity using 7-day cholesterol-fed hamster model (expressed as percent change in cholesteryl esters at 50 mg/kg/day); assay type: functional, Cricetulus griseus; summary of the method: as §1

C=CCN1C(=O)[C@H](CCCc2ccccc2)[C@H]1c1ccc(OC)cc1 gave a Change [1] of 0% and a Change [2] of 0%.

Molecule COc1ccc([C@H]2N(c3ccc(OC)cc3)C(=O)[C@@]2(Cc2ccccc2)c2ccccc2)cc1 has a Change [1] of 16% and a Change [2] of 16%.

COc1ccc([C@@H]2[C@@H](CCCc3ccccc3)C(=S)N2c2ccc(OC)cc2)cc1 was tested, and the Change [1] was 0% and the Change [2] was -23%.

Molecule COc1ccc([C@@H]2[C@H](CCCCCc3ccccc3)C(=O)N2c2ccc(OC)cc2)cc1 has a Change [1] of -24% and a Change [2] of -70%.

For COc1ccc(N2C(=O)[C@H](CCCc3ccccc3)[C@H]2c2ccc(OCc3ccccc3)cc2)cc1, the Change [1] was -15% and the Change [2] was -48%.

In the case of COc1ccc([C@@H]2[C@@H](CCCc3ccccc3)C(=O)N2Cc2ccccc2)cc1, the Change [1] is reported as 0% and the Change [2] is reported as 16%.

Molecule COc1ccc([C@H]2N(c3ccccc3)C(=O)[C@@]2(F)CCCc2ccccc2)cc1 has a Change [1] of -30% and a Change [2] of -94%.

With COc1ccc([C@@H]2[C@@H](CCCc3ccccc3)C(=O)N2c2cc(F)cc(F)c2)cc1 the Change [1] was -52% and the Change [2] was -93%.

Work on COc1ccc(CN2C(=O)[C@H](CCCc3ccccc3)[C@H]2c2ccc(OC)cc2)cc1 yielded a Change [1] of 0% and a Change [2] of -26%.

In the case of COc1ccc([C@@H]2[C@@H](CCCc3ccccc3)C(=O)N2C(C)C)cc1, the Change [1] is reported as -16% and the Change [2] is reported as -30%.

COc1ccc(N2C(=O)C(CCCc3ccccc3)[C@]2(c2ccc(OC)cc2)C(F)(F)F)cc1 (stereo partly drawn) showed a Change [1] of 0% and a Change [2] of -11%.

With COc1ccc([C@@H]2[C@@H](CCCc3ccccc3)C(=O)N2c2ccc(F)cc2)cc1 the Change [1] was -38% and the Change [2] was -95%.

COc1ccc([C@@H]2[C@@H](CCCc3ccccc3)C(=O)N2C23C[C@H]4C[C@@H](C2)C[C@@H](C3)C4)cc1 was tested, and the Change [1] was 0% and the Change [2] was 0%.

With CCCCOc1ccc([C@@H]2[C@@H](CCCc3ccccc3)C(=O)N2c2ccc(OC)cc2)cc1 the Change [1] was -34% and the Change [2] was -64%.

For COc1ccc(C(=O)N2C(=O)[C@H](CCCc3ccccc3)[C@H]2c2ccc(OC)cc2)cc1, the Change [1] was -25% and the Change [2] was 0%.

For COc1ccc([C@@H]2[C@@H](CCCc3ccccc3)C(=O)N2c2ccccc2)cc1, the Change [1] was -49% and the Change [2] was -95%.

With CC[C@@]1(CCCc2ccccc2)C(=O)N(c2ccc(OC)cc2)[C@@H]1c1ccccc1 the Change [1] was 0% and the Change [2] was 0%.

CC[C@]1(CCCc2ccccc2)C(=O)N(c2ccc(OC)cc2)[C@@H]1c1ccccc1 gave a Change [1] of -12% and a Change [2] of -29%.

COc1ccc([C@@H]2[C@@H](CCCc3ccccc3)C(=O)N2c2ccccc2OC)cc1 gave a Change [1] of -49% and a Change [2] of -87%.

COc1ccc([C@@H]2[C@@H](CCCc3ccccc3)C(=O)N2c2ccc(C)cc2)cc1 was tested, and the Change [1] was -38% and the Change [2] was -90%.

COc1ccc([C@@H]2[C@@H](CCCc3ccccc3)C(=O)N2c2ccc(SC)cc2)cc1 was tested, and the Change [1] was -26% and the Change [2] was -70%.

COCc1ccc([C@@H]2[C@@H](CCCc3ccccc3)C(=O)N2c2ccc(OC)cc2)cc1 was tested, and the Change [1] was -27% and the Change [2] was -56%.

COc1ccc([C@@H]2[C@@H](CCCc3ccccc3)C(=O)N2C(=O)c2ccccc2)cc1 gave a Change [1] of 0% and a Change [2] of 16%.

Work on COc1ccc(N2C(=O)[C@H](CCCc3ccccc3)[C@H]2c2ccc(N(C)C)cc2)cc1 yielded a Change [1] of -29% and a Change [2] of -60%.

Work on COc1ccc(N2C(=O)[C@H](CCCc3ccccc3)[C@H]2c2ccc(F)cc2)cc1 yielded a Change [1] of 0% and a Change [2] of 12%.

COc1ccc([C@@H]2[C@H](CCc3ccccc3)C(=O)N2c2ccc(OC)cc2)cc1 showed a Change [1] of 0% and a Change [2] of -19%.

C=CCOc1ccc(N2C(=O)[C@H](CCCc3ccccc3)[C@H]2c2ccc(OC)cc2)cc1 was tested, and the Change [1] was -44% and the Change [2] was -90%.

COc1ccc(N2C(=O)[C@H](CCCc3ccccc3)[C@H]2c2ccc(OC)cc2OC)cc1 gave a Change [1] of -26% and a Change [2] of -78%.

With COc1ccc([C@@H]2[C@@H](CCCc3ccccc3)C(=O)N2C2CC2)cc1 the Change [1] was -20% and the Change [2] was -61%.

For COc1ccc([C@@H]2[C@@H](CCCc3ccccc3)C(=O)N2c2ccc(C#N)cc2)cc1, the Change [1] was -35% and the Change [2] was -74%.

Work on O=C1[C@H](CCCc2ccccc2)[C@@H](c2ccc(O)cc2)N1c1ccc(O)cc1 yielded a Change [1] of -35% and a Change [2] of -90%.

In the case of COc1ccc(N2C(=O)[C@H](CCCc3ccccc3)[C@H]2c2ccc3c(c2)OCO3)cc1, the Change [1] is reported as 0% and the Change [2] is reported as -19%.

COc1ccc(N2C(=O)[C@H](CCCc3ccccc3)[C@H]2c2ccc(OC(C)(C)C)cc2)cc1 showed a Change [1] of -26% and a Change [2] of -80%.

For CCOc1ccc(N2C(=O)[C@H](CCCc3ccccc3)[C@H]2c2ccc(OC)cc2)cc1, the Change [1] was -57% and the Change [2] was -96%.

In the case of COc1ccc([C@@H]2[C@@H](CCCc3ccccc3)C(=O)N2c2cccc(OC)c2)cc1, the Change [1] is reported as -38% and the Change [2] is reported as -91%.

Molecule COc1ccc(N2C(=O)[C@H](CCCc3ccccc3)[C@H]2c2ccc(SC)cc2)cc1 has a Change [1] of 0% and a Change [2] of 0%.

Work on CCN(CC)c1ccc(N2C(=O)[C@H](CCCc3ccccc3)[C@H]2c2ccc(OC)cc2)cc1 yielded a Change [1] of -51% and a Change [2] of -95%.

In the case of COc1ccc(N2C(=O)[C@H](CCCc3ccccc3)[C@H]2c2ccccc2OC)cc1, the Change [1] is reported as 0% and the Change [2] is reported as 0%.

COc1ccc([C@@H]2[C@@H](CCCc3ccccc3)C(=O)N2c2ccc([S+](C)[O-])cc2)cc1 (stereo partly drawn) was tested, and the Change [1] was -11% and the Change [2] was 0%.

COc1ccc([C@@H]2[C@@H](CCCc3ccccc3)C(=O)N2c2ccc(Cl)cc2)cc1 gave a Change [1] of -44% and a Change [2] of -93%.

COc1ccc(N2C(=O)[C@@H](CCCc3ccccc3)[C@H]2c2ccc(S)cc2)cc1 was tested, and the Change [1] was -19% and the Change [2] was 0%.

Work on COc1ccc([C@@H]2[C@@H](CCCc3ccccc3)C(=O)N2c2ccc(C)c(C)c2)cc1 yielded a Change [1] of -21% and a Change [2] of -39%.

In the case of CCCOc1ccc([C@@H]2[C@@H](CCCc3ccccc3)C(=O)N2c2ccc(OC)cc2)cc1, the Change [1] is reported as -40% and the Change [2] is reported as -95%.

For COc1ccc([C@@H]2[C@@H](CCCc3ccccc3)C(=O)N2c2ccc(OC(F)(F)F)cc2)cc1, the Change [1] was -34% and the Change [2] was -85%.

Work on COc1ccc([C@@H]2[C@@H](CCCc3ccccc3)C(=O)N2c2cccc(N)c2)cc1 yielded a Change [1] of -25% and a Change [2] of -54%.

In the case of COc1ccc(N2C(=O)[C@H](CCCc3ccccc3)[C@H]2c2ccc(OC(F)(F)F)cc2)cc1, the Change [1] is reported as 0% and the Change [2] is reported as -29%.

With CC[C@H]1C(=O)N(c2ccc(OC)cc2)[C@@H]1c1ccc(OC)cc1 the Change [1] was 0% and the Change [2] was 0%.

In the case of COc1ccc([C@H]2N(c3ccc(OC)cc3)C(=O)[C@@]2(C)CCCc2ccccc2)cc1, the Change [1] is reported as 0% and the Change [2] is reported as -56%.

COc1ccc(N2C(=O)[C@H](CCCc3ccccc3)[C@H]2c2ccc(NS(C)(=O)=O)cc2)cc1 showed a Change [1] of -8% and a Change [2] of -46%.

COc1ccc([C@H]2N(c3ccc(OC)cc3)C(=O)[C@]2(Cc2ccccc2)c2ccccc2)cc1 was tested, and the Change [1] was 23% and the Change [2] was -15%.

Work on COc1ccc(N2C(=O)[C@@H](CCCc3ccccc3)[C@H]2c2ccc(OC)c(OC)c2)cc1 yielded a Change [1] of 0% and a Change [2] of 0%.

COc1ccc(N2C(=O)[C@H](CCCc3ccccc3)[C@H]2c2ccc([S+](C)[O-])cc2)cc1 (stereo partly drawn) showed a Change [1] of -17% and a Change [2] of -32%.

For COc1ccc([C@@H]2[C@@H](CCCc3ccccc3)C(=O)N2C2CCCCC2)cc1, the Change [1] was 0% and the Change [2] was 0%.

For COc1ccc(N[C@H](c2ccc(OC)cc2)[C@@H](CCCc2ccccc2)C(=O)O)cc1, the Change [1] was -8% and the Change [2] was 0%.

In the case of CC[C@@]1(CCCc2ccccc2)C(=O)N(c2ccc(OC)cc2)[C@@H]1c1ccc(OC)cc1, the Change [1] is reported as 0% and the Change [2] is reported as 0%.

COc1ccc([C@@H]2[C@H](CCCCCCc3ccccc3)C(=O)N2c2ccc(OC)cc2)cc1 showed a Change [1] of -29% and a Change [2] of 0%.

CC[C@@]1(c2ccccc2)C(=O)N(c2ccc(OC)cc2)[C@@H]1c1ccc(OC)cc1 gave a Change [1] of 0% and a Change [2] of -28%.

For CCCCOc1ccc([C@@H]2[C@H](CCCc3ccccc3)C(=O)N2c2ccc(OC)cc2)cc1, the Change [1] was -15% and the Change [2] was -70%.

COc1ccc(N2C(=O)[C@H](CCCc3ccccc3)[C@H]2c2ccc(NC(C)=O)cc2)cc1 showed a Change [1] of -4% and a Change [2] of -26%.

Work on COc1ccc([C@@H]2[C@@H](CCCc3ccccc3)C(=O)N2c2ccc(OC)cc2)cc1 [SCH-48461] yielded a Change [1] of -29% and a Change [2] of -77.5%.

In the case of COc1ccc(N2C(=O)[C@@H](CCCc3ccccc3)[C@H]2c2ccc(OC(C)C)cc2)cc1, the Change [1] is reported as -28% and the Change [2] is reported as -78%.

COc1ccc([C@@H]2[C@@H](CCCc3ccccc3)C(=O)N2c2c(OC)cc(OC)cc2OC)cc1 gave a Change [1] of 0% and a Change [2] of 0%.

With COc1ccc(N2C(=O)[C@H](CCCc3ccccc3)[C@H]2c2ccc(Oc3ccccc3)cc2)cc1 the Change [1] was -37% and the Change [2] was -77%.

With COc1ccc([C@@H]2[C@@H](CCCCCCc3ccccc3)C(=O)N2c2ccc(OC)cc2)cc1 the Change [1] was -19% and the Change [2] was -17%.

Molecule COc1ccc([C@@H]2[C@H](CCCCc3ccccc3)C(=O)N2c2ccc(OC)cc2)cc1 has a Change [1] of -28% and a Change [2] of -72%.

In the case of CC[C@]1(CCCc2ccccc2)C(=O)N(c2ccc(OC)cc2)[C@@H]1c1ccc(OC)cc1, the Change [1] is reported as 0% and the Change [2] is reported as 0%.

CCN1C(=O)[C@H](CCCc2ccccc2)[C@H]1c1ccc(OC)cc1 showed a Change [1] of -13% and a Change [2] of -21%.

Work on COc1ccc([C@H]2N(c3ccc(OC)cc3)C(=O)[C@]2(C)CCCc2ccccc2)cc1 yielded a Change [1] of 0% and a Change [2] of 21%.

COc1ccc([C@@H]2[C@@H](CCc3ccccc3)C(=O)N2c2ccc(OC)cc2)cc1 gave a Change [1] of 0% and a Change [2] of 0%.
